Screens as filed in PubChem BioAssay.
CSC inhib = cancer stem cell viability inhibitors, primary screen, luminescence; hit rate 1.1% among 300,000; cancer stem cell-like cells viability; inhibition, % at 7.5 µM; in the data active means inhibition above about 75%; inconclusive means no clear call, values can overlap the other calls; tested in HMLE shEcad cells
Mdm2 MdmX PPI = inhibitors of human Mdm2-MdmX association, primary screen, cell-based, luminescence, split luciferase, SaOS-2, uHTS; inhibition, % at 8 µM; SaOS-2 split-luciferase Mdm2/MdmX complementation; hit rate 3% among 330,000;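 active means inhibition of at least 50% at 8 µM in the primary screen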
Target sequence (O15151 whole entry, looked up): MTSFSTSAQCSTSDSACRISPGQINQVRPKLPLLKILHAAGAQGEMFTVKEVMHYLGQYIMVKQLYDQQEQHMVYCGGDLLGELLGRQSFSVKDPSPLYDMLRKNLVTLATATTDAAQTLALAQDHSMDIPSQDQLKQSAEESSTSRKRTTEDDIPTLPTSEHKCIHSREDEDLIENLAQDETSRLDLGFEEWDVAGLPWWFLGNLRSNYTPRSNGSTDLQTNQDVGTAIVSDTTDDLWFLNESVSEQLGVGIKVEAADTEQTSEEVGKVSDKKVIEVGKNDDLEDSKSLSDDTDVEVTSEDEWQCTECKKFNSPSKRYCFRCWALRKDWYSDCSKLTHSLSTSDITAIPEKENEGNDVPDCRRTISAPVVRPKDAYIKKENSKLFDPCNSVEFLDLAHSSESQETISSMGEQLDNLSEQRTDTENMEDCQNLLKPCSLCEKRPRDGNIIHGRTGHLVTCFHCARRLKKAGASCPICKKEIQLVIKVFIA
Target sequence (Q00987 whole entry, looked up): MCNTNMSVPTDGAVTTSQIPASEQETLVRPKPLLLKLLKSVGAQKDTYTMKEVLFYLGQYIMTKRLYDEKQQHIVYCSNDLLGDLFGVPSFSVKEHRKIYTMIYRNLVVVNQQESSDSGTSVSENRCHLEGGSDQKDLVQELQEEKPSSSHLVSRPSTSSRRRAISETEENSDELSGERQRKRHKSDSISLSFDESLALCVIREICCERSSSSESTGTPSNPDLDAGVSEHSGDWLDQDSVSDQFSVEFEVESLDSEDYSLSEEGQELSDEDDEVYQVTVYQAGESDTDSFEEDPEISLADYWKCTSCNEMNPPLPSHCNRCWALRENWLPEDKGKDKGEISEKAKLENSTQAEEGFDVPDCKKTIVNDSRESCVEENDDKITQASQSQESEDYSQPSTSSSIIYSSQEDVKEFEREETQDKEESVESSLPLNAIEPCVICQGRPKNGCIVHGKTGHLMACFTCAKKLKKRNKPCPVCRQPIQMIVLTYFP
SKKanGAS inh = S. pyogenes SKKanGAS growth inhibitors in kanamycin, primary screen, streptokinase expression inhibitor project, SKKanGAS strain, BacTiter-Glo luminescence. hit rate 1.3% among 300,000. 6 h. inhibition, % at 7.5 µM. AID 1662, 2009;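 active means mean replicate score, as percent of positive control median, at least 50; inconclusive means mean below 50 but one replicate at or above 50; inactive means mean and every replicate below 50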;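 further: strain carries kanamycin resistance gene driven by streptokinase promoter and grows in 40 µg/ml kanamycin; loss of luminescence reflects streptokinase promoter inhibition or plain growth inhibition; 0% = median of DMSO wells and 100% = positive control at its reference dose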
UPR XBP1 act = activators of adaptive XBP1 UPR arm, primary screen, cell-based, CHO-XBP1 luciferase reporter, luminescence, uHTS; IRE1-XBP1 UPR activation; percent of tunicamycin response, DMSO as zero; activation, % at 20 µM; hit rate 0.33% among 330,000; AID 463104, 2010;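 active means versus positive control, 20 µM dose yields 30% or more activation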;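 further: 100% = tunicamycin at 10 µg/mL and 0% = DMSO only wells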
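Assay system: IRE1-XBP1 luciferase reporter CHO line. Input: 1000 cells/well. Buffer or medium: F12 with 10% serum. Doses: 20 µM, 1% DMSO. Times: overnight seeding at 37 °C, 6 h compound treatment at 37 °C. Technique: Steady-Glo luciferase glow luminescence, 10 min after reagent addition.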
Beta apoptosis = inhibitors of cytokine-induced beta cell apoptosis, primary screen, luminescence. hit rate 0.8% among 300,000. protection from apoptosis, % (no concentration beside the values). AID 435005, 2010. INS-1E cytokine-induced death, ATP luminescence, 48 h; percent of positive-control rescue, neutral wells zero;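 active means Every replicate reaches about 75%, or at least half do and their mean reaches it too, limit read from the data; inconclusive means At least half of replicates reach the limit but their mean does not; inactive means Under half of replicates reach the limit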;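 further: 0% = cytokine-treated negative control wells and 100% = positive control rescue; higher means more ATP so stronger rescue from cytokine killing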
CHOP UPR activ = activators of apoptotic CHOP UPR arm, primary screen, cell-based, CHO-CHOP luciferase reporter, luminescence, uHTS; activation, % at 10 µM; UPR activation; percent of tunicamycin response over DMSO baseline; hit rate 0.34% among 330,000;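 active means at 10 µM dose, activation of 40% or more, normalized to positive control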;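 further: 100% = tunicamycin at 10 µg/mL and 0% = DMSO alone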
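Test system: CHO-CHOP cells, stable luciferase reporter of PERK-eIF2a-CHOP signalling | Quantity: 500 CHO-CHOP cells per well | Buffer or medium: F12 plus 10% serum | Compound dosing: 10 µM single point, 0.5% DMSO | Schedule: 6 h compound treatment, 37 °C | Signal: Luciferase luminescence | Control set: Tunicamycin high control, DMSO low control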
Numbers without * were called inactive; ? = inconclusive; / = no result given. Compounds with a hit are over-represented: about 4.8% of the library has one in this group of screens.

SMILES	CSC inhib	Mdm2 MdmX PPI	SKKanGAS inh	UPR XBP1 act	Beta apoptosis	CHOP UPR activ
CC(C)(C)c1ccc(C(=O)Nc2ccc(CN3CCS(=O)(=O)CC3)cc2)cc1	6	0	1	2	2	1
C=C[C@@H]1c2c(F)cccc2N(S(=O)(=O)c2ccc(C)cc2)[C@H](c2ccc(OC(C)=O)cc2)C1(C#N)C#N	112*	37	/	-1	-1	-1
O=C(Nc1cccc(-c2csc(Nc3ccccc3)n2)c1)c1ccccc1	100*	-8	41	3	37	6
CC(C)[C@H](NC(=O)N1CC(=O)Nc2ccccc21)C(=O)N[C@@H](Cc1ccccc1)C(=O)O	0	22	94*	-1	/	-1
O=C(N[C@@H](Cc1ccccc1)C(=O)N1CCN(S(=O)(=O)c2ccccc2F)CC1)c1ccco1	-11	19	/	-3	-9	-1
COc1ccc(/C=C/c2c([N+](=O)[O-])c(=O)n(C)c(=O)n2C)cc1OC	-16	14	-12	-2	-8	-1
O=C(Cc1cccs1)N/N=C\c1ccc([N+](=O)[O-])s1	-1	41	-1	3	94*	4
CC[C@H]1OC(=O)[C@H](C)[C@@H](O[C@H]2C[C@@](C)(OC)[C@@H](O)[C@H](C)O2)[C@H](C)[C@@H](O[C@@H]2O[C@H](C)C[C@H](N(C)C)[C@H]2O)[C@](C)(OC)C[C@@H](C)C(=O)[C@H](C)[C@@H](O)[C@]1(C)O	-19	-18	104*	-5	-6	0
CN(c1ccc(C(=O)NCCCn2ccnc2)cc1)S(C)(=O)=O	-7	23	-7	-4	5	3
OCCNc1nc(Nc2cc(Cl)ccc2OC2CCCC2)nc(N2CCCC2)n1	60	49	68*	2	-3	1
CC(C)(C)C(=O)N1N=C(c2ccc(NS(C)(=O)=O)cc2)CC1c1cccs1 (stereo not given)	0	8	50*	2	-2	-3
CC(NS(=O)(=O)c1cccc(C(=O)NCc2ccncc2)c1)c1ccccc1 (stereo not given)	/	5	/	-1	-4	2
O=C(CNC(=O)c1cccc([N+](=O)[O-])c1)NC1CCCc2ccccc21 (stereo not given)	/	4	/	2	-10	-2
O=c1c2c(nc3n1CCCCC3)-c1ccccc1CC21CCCC1	93*	-12	34	-4	-6	-4
O=C(N/N=C/c1ccccc1O)NC12CC3CC(CC(C3)C1)C2	37	-19	84*	8	7	4
CC1CCN(S(=O)(=O)c2ccc(S(=O)(=O)N3CCCC3)cc2)CC1	-15	37	0	-3	-2	2
O=C(N/N=C\c1cc(Cl)ccc1O)c1ccc(S(=O)(=O)N2CCCCC2)cc1	-4	32	121*	3	97*	-2
Cc1ccc(-c2cc(C(=O)NCc3ccco3)no2)cc1	-5	-51	-19	1	5	2
CC(O)CNCc1ccc(-c2ccccc2)cc1 (stereo not given)	-2	-8	6	0	-4	0
COc1ccc(/C=N/OCc2ccc(Br)cc2)c(OC)c1	5	3	-12	4	-1	4
O=C(NC1=C(Nc2ccc(Cl)cc2)C(=O)c2ccccc2C1=O)c1ccccc1	42	22	42	-2	117*	5
Cc1cc(C)nc(NC(=NCCc2c[nH]c3ccccc23)NC(=O)Nc2ccc(Cl)cc2)n1	97*	39	20	-4	20	0
CSc1nc2cc(Oc3cccc(Cl)c3Cl)c(Cl)cc2[nH]1	103*	9	96*	-5	1	-1
CC(O)CO (stereo not given)	-5	20	/	-1	-3	-1
CCc1cc2cccc(C)c2nc1SCC(=O)c1ccc(NC(C)=O)cc1	121*	-5	-13	2	0	-1
SMILES	CSC inhib	Mdm2 MdmX PPI	SKKanGAS inh	UPR XBP1 act	Beta apoptosis	CHOP UPR activ
CC(C)c1cccc(C(C)C)c1OC(=O)[C@H]1OC(C(C)(C)C)=C[C@@H]1c1ccccc1	21	1	/	-3	111*	8
Cc1ccc(NC(=O)CCC(=O)N/N=C/c2ccc(O)cc2O)cc1	27	22	8	-4	11	-1
O=S(=O)(Nc1cc(Sc2cccc3cccnc23)c(O)c2ccccc12)c1ccccc1	/	/	91*	/	/	/
CCOc1ccc(-c2nc(N)ncc2-c2ccc(OC)cc2)c(O)c1	9	39	-5	-3	-11	-1
CC1(C(=O)OCC(=O)N2c3ccccc3Sc3ccccc32)CC1(Cl)Cl (stereo not given)	57	23	25	-5	89*	-1
O=C(C[n+]1ccccc1)N/N=C/c1cc(Br)cc(Br)c1O	15	21	102*	1	-18	1
Clc1ccc(COn2c(-c3ccc(Cl)cc3)nc3ccccc32)cc1	42	21	52*	3	10	-3
O=C(Nc1ccc2c(c1)CCC2)c1cc(S(=O)(=O)Nc2ccc(F)cc2)c(Cl)cc1Cl	109*	45	103*	-2	6	0
COCCN(C(=O)COC(=O)C12CC3CC(CC(Cl)(C3)C1)C2)c1c(N)n(Cc2ccccc2)c(=O)[nH]c1=O	-19	-15	-2	0	-11	3
COC(C[C@H]1O[C@H]1C(=O)COCc1ccccc1)OC	/	2	1	-3	/	-1
Cc1ccc(OCCn2cnc3cc([N+](=O)[O-])ccc3c2=O)cc1	3	14	9	0	-2	0
COc1cc(OC)cc(C(=O)Nc2nnc(NC(=S)Nc3ccccc3)s2)c1	25	31	52*	-2	10	-1
CC(C)c1ccc(/C=N/NC(=O)c2ccccn2)cc1	?	-64	48	-9	5	-7
COC(=O)c1c(NC(=O)CN2CCN(c3ncccn3)CC2)sc(C(N)=O)c1C	8	1	-1	-3	-6	3
Cc1[nH]n(-c2ccccc2)c(=O)c1/C=N/NC(=O)COc1ccccc1[N+](=O)[O-]	13	36	26	2	76*	-3
CCOC(=O)C1=C(C)N=C2SC(C(=O)OC)=CC(=O)N2C1c1cccc(OC)c1 (stereo not given)	-6	1	16	-2	8	-1
O=C(NCC1CCCN1S(=O)(=O)c1cccs1)C(=O)Nc1ccc(F)cc1F (stereo not given)	-5	-6	2	0	-4	0
Cc1ccc2nc(C)cc(N/N=C/c3cccc(O)c3)c2c1	4	12	5	-4	2	0
